# The source made the active and inactive calls. No cut-off for these calls is given here.
# Legend:
# [1] = Cytotoxicity against MDCK cells assessed as reduction in cell viability after 48 hrs by CellTiter 96 aqueous non-radioactive cell proliferation assay; assay type: cell-based, Canis lupus familiaris; conditions: dog
# Outline: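 Uninfected MDCK cells at 1 × 10^5 cells/mL were exposed to inhibitor at varied concentrations for 48 h at 37 °C, 5.0% CO2. Viability was read with CellTiter 96 AQueous reagent (15 min, absorbance at 490 nm). CC50 was derived by curve fitting as for EC50.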
# [2] = test system: Influenza A virus; assay: Antiviral activity against Influenza A virus (A/WSN/1933(H1N1)) infected in MDCK cells assessed as reduction in virus-induced cytopathic effect after 48 hrs by CellTiter 96 aqueous non-radioactive cell proliferation assay; assay type: functional, organism-based
# Outline: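 MDCK cells (DMEM with 10% FBS, 37 °C, 5% CO2) were seeded at 1 × 10^5 cells/mL and infected with 100 TCID50 of A/WSN/33 premixed with inhibitor at varied concentrations. Incubation was 48 h at 37 °C, 5.0% CO2. Viability was read with CellTiter 96 AQueous reagent (15 min, A490). EC50 was fitted from % CPE vs concentration, as mean ± SD of three experiments.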
# [3] = target: Neuraminidase (Influenza A virus (A/Puerto Rico/8/1934(H1N1))) (UniProt P03468); assay: Irreversible inhibition of influenza A virus (A/WSN/1933(H1N1)) neuraminidase using MUNANA as fluorogenic substrate preincubated up to 48 hrs followed by substrate addition and measured after 15 mins by fluorometric assay
# Chain of Neuraminidase (Influenza A virus (A/Puerto Rico/8/1934(H1N1))) (P03468 whole entry): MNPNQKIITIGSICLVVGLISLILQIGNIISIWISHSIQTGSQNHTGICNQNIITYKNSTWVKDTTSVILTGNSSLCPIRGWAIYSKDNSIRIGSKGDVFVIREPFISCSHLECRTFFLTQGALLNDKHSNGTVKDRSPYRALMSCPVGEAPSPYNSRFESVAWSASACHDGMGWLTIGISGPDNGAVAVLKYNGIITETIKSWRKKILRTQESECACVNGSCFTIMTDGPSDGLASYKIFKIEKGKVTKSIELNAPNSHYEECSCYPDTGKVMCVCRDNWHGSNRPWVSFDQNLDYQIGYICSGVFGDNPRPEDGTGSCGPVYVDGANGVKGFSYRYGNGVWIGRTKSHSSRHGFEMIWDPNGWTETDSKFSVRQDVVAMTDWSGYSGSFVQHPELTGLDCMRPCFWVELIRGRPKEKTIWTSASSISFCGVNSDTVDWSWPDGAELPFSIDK
SMILES,CC50 at 48 h [1] [nM],EC50 [2] [nM],inhibition [3]
CCC(CC)O[C@@H]1C=C([S+]([O-])O)C[C@H](NC(=N)N)[C@H]1NC(C)=O (stereo not given in full),> 100000,7.8,
CCC(CC)O[C@@H]1C=C([B-](F)(F)F)C[C@H](NC(=N)N)[C@H]1NC(C)=O,,270,inactive
CCC(CC)O[C@@H]1C=C(S(C)(=O)=O)C[C@H](NC(=N)N)[C@H]1NC(C)=O,> 100000,46,
CCC(CC)O[C@@H]1C=C(B(O)O)C[C@H](NC(=N)N)[C@H]1NC(C)=O,,580,inactive
CCC(CC)O[C@@H]1C=C(S(=O)(=O)OCCCc2ccccc2)C[C@H](N)[C@H]1NC(C)=O,,280,
CCCCOS(=O)(=O)C1=C[C@@H](OC(CC)CC)[C@H](NC(C)=O)[C@@H](NC(=N)N)C1,> 100000,31,
CCC(CC)O[C@@H]1C=C(S(=O)(=O)OCCCc2ccccc2)C[C@H](NC(=N)N)[C@H]1NC(C)=O,> 100000,24,
CCC(CC)O[C@@H]1C=C(S(=O)(=O)CCc2ccncc2)C[C@H](NC(=N)N)[C@H]1NC(C)=O,> 100000,100,
CCC(CC)O[C@@H]1C=C(B(O)O)C[C@H](N)[C@H]1NC(C)=O,,1700,inactive
CCC(CC)O[C@@H]1C=C([B-](F)(F)F)C[C@H](N)[C@H]1NC(C)=O,,860,inactive
CCC(CC)O[C@@H]1C=C(S(=O)(=O)CCc2ccncc2)C[C@H](N)[C@H]1NC(C)=O,,1500,
CCC(CC)O[C@@H]1C=C([S+]([O-])O)C[C@H](N)[C@H]1NC(C)=O (stereo not given in full),> 100000,48,
CCCCOS(=O)(=O)C1=C[C@@H](OC(CC)CC)[C@H](NC(C)=O)[C@@H](N)C1,,190,
CCC(CC)O[C@@H]1C=C(S(C)(=O)=O)C[C@H](N)[C@H]1NC(C)=O,,1200,
CCC(CC)O[C@@H]1C=C(S(=O)(=O)O)C[C@H](NC(=N)N)[C@H]1NC(C)=O,> 100000,2.2,
CCC(CC)O[C@@H]1C=C(S(=O)(=O)O)C[C@H](N)[C@H]1NC(C)=O,> 100000,14,
CCC(CC)O[C@@H]1C=C(C(=O)O)C[C@H](NC(=N)N)[C@H]1NC(C)=O,,14,
CCC(CC)O[C@@H]1C=C(C(=O)O)C[C@H](N)[C@H]1NC(C)=O [OSELTAMIVIR CARBOXYLATE],,28,

# Reference: ChEMBL document CHEMBL4411292, “Boronate, trifluoroborate, sulfone, sulfinate and sulfonate congeners of oseltamivir carboxylic acid: Synthesis and anti-influenza activity” (Eur J Med Chem, 2019)
